High-throughput results: PubChem, several laboratories
NPY-Y1 antag: antagonists of human neuropeptide Y receptor Y1; inhibition, % at 3.6 µM; AID 1040; HEK293-CNG Y1 cells, membrane potential fluorescence; NPY at EC95, then isoproterenol; P25929; hit rate 1% among 200,000;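 active = inhibition above the campaign mean inhibition of all tested compounds plus 3 SD, cut at about 20% in these data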;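 also: 0% = DMSO wells given NPY plus isoproterenol and 100% = isoproterenol alone without NPY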
Target sequence (P25929 whole entry, looked up): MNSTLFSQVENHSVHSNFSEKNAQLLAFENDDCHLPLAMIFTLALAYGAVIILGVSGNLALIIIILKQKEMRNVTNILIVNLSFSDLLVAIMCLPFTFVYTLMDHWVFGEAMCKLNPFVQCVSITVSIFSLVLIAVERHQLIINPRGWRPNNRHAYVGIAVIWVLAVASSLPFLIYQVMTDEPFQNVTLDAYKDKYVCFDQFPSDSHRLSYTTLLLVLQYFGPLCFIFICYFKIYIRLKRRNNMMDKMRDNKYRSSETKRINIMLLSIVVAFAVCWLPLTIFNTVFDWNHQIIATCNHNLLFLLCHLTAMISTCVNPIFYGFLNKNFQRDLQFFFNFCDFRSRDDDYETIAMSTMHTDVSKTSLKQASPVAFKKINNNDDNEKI
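material = HEK293 cells with Y1 receptor plus CNG channel | also added = NPY 25 nM then isoproterenol 1 µM plus Ro 20-1724 25 µM | schedule = dye 3 h, compound 60 min room temperature, stimulation 45 min | measured by = membrane potential fluorescence | benchmarks = high control isoproterenol alone, low control NPY with isoproterenol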
NPY2 pot ag: human NPY-Y2 potentiation or agonism, primary screen; P49146; cells expressing NPY-Y2, potentiator/agonist read-out; activation, % at 3.6 µM; hit rate 0.45% among 220,000; in the data active = activation above about 27%;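 also: cells stimulated with NPY near EC25 plus isoproterenol at EC100; 0% = vehicle plus submaximal agonist and 100% = vehicle plus saturating agonist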
NPY-Y2 antag: blocks the human neuropeptide Y Y2 receptor; P49146; NPY-Y2 expressing cells, antagonist mode; inhibition, % at 2.7 µM; hit rate 0.99% among 140,000; in the data active = inhibition above about 17%;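 also: 0% = vehicle with agonist challenge and 100% = reference antagonist with challenge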
MT stabilize HCS: stabilizes microtubules in HeLa cells; HeLa tubulin immunostaining HCS, 24 h; share of cells brighter than vehicle mean+2SD; % tubulin-high responders, % at 10 µM; hit rate 0.83% among 200,000; AID 2205;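 active = plate Z-score above 3 for both tubulin-high and condensed-nucleus cell shares, with cell loss under 80%, at 10 µM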;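 also: anti alpha tubulin signal scored within the nucleus-defined area of each cell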
NPY1 pot ag: potentiators or agonists of human neuropeptide Y receptor Y1; P25929; hit rate 0.37% among 220,000; AID 1304; NPY-Y1 expressing cells, potentiator/agonist activation; activation, % at 3.6 µM; in the data active = activation above about 33%, passing the limit was not always enough;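 also: cells stimulated with NPY at EC10 then isoproterenol at EC100; 0% = low agonist plus stimulus and 100% = saturating agonist plus stimulus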
bCat nuc transl: modulators of beta-catenin nuclear translocation | HeLa beta-catenin nuclear translocation, immunofluorescence imaging | nuclear translocation activity, % at 5 µM | hit rate 0.3% among 190,000 | AID 1665;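 active = nuclear translocation activity above 50% at 5 µM, with a well cell count of 50 or more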;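 also: per-cell ratio of nuclear to cytoplasmic median beta-catenin stain intensity; plate controls were DMSO negative control for no effect and GSK-3 inhibitor IX positive control for full effect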
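Assay system: human HeLa cells, native beta-catenin; doses: 5 µM primary, 0.02–20 µM confirmation; incubation: compound treatment 24 h, 37°C, 5% CO2; technique: fluorescence imaging of beta-catenin antibody stain plus DAPI; measure: % activation, nuclear-to-cytoplasmic median beta-catenin signal ratio per cell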
The depositor's hits bear a star; . = no result shown. Hits are enriched below; roughly 2.6% of the tested compounds scored in any of these assays.

SMILES	NPY-Y1 antag	NPY2 pot ag	NPY-Y2 antag	MT stabilize HCS	NPY1 pot ag	bCat nuc transl
CCn1c(=O)c(=O)[nH]c2cc(C(=O)NC3CCCc4ccccc43)ccc21 (centres undefined)	-1	-2	9	29*	7	-4
Cc1ccc(N=Nc2c(N)[nH]n3c(=O)c4c(nc23)CCCC4)cc1	2	3	0	24*	1	2
CC(C)(C)NCC(O)CON=C1c2ccccc2-c2ccccc21 (centres undefined)	-5	100*	.	5	104*	-3
CCOC(=O)Cn1c(=N)n(Cc2ccccc2)c2ccccc21	3	7	9	2	-14	1
CC1CCCC(NC(=O)CCC(=O)c2ccc(F)cc2)C1C (centres undefined)	.	-25	.	.	-23	0
COc1ccccc1-c1c(-c2ccc(OCC(=O)NN)cc2O)n[nH]c1C(F)(F)F	-2	12	-1	1	13	0
CCN(CC)S(=O)(=O)c1ccc(C)c(NC(=O)c2cc(C)oc2C)c1	20*	-5	.	5	15	3
CC1=NN(c2ccccc2)C(=O)/C1=C/c1cccs1	-2	3	2	2	5	0
COc1ccc(CN2C(=O)c3ccccc3C2C(=O)NCCc2ccccc2)c(OC)c1 (centres undefined)	1	-14	.	3	-16	2
CCn1c(SCC(=O)N/N=C/c2ccc(C)o2)nnc1-c1ccc(C(C)(C)C)cc1	0	-3	5	1	-5	0
O=C(c1cccc(C(F)(F)F)c1)N(c1ccccn1)C1CCCCC1	4	-2	.	3	2	-1
COc1ccc(N2C(=O)C(CC(N)=O)N(NC(=O)CCc3ccccc3)C2=O)cc1 (centres undefined)	0	0	.	3	20	-5
Cc1cc(C)cc(N=Cc2[nH]c3ccc(Br)c(Cl)c3c2O)c1	-2	0	5	31*	-34	-1
COC(=O)C1CCN(C(=O)COC(=O)CC(NC(N)=O)c2ccc(Cl)cc2)CC1 (centres undefined)	3	-3	4	3	-11	-1
COc1ccc(C)cc1NC(=O)CSc1nnc(CC(=O)Nc2ccccc2C)n1C	6	7	-1	3	-6	0
CCOC(=O)c1cnc2ccc(OCC)cc2c1N(C)Cc1ccccc1	31*	-18	35*	3	-51	-2
Cn1c(=O)cc(SCC(=O)NCCN2CCN(c3ccccc3F)CC2)c2cc(Cl)ccc21	3	-3	2	2	-23	.
Cc1ccc(C2(c3ccc(C)cc3)CC2C(=O)Nc2ccc([N+](=O)[O-])cc2O)cc1 (centres undefined)	-5	45*	-3	2	12	9
CCc1cc(C(=O)c2ccc(C)cc2)c(NC(=O)CCl)s1	1	35*	1	3	42*	-1
Cc1cc(-c2[nH]nc3c2C(c2ccc(Cl)cc2)C(C#N)=C(N)O3)c(C)s1 (centres undefined)	59*	-7	69*	3	-15	-2
O=[N+]([O-])c1cc(/C=N/NC(=S)Nc2ccccc2Cl)ccc1Cl	-7	36*	.	19	41*	7
CCC(C)NC(=O)CSc1nc2ccc(N3CCOCC3)cc2c(=O)n1CCc1ccccc1 (centres undefined)	-4	6	0	2	12	1
COC(=O)c1c(NC(=O)CN2CCN(Cc3ccc4c(c3)OCO4)CC2)sc(C)c1C	48*	-51	38*	4	-95	-1
Cc1cc(/C=C2\C(=N)N3N=C(C(C)C)SC3=NC2=O)c(C)n1Cc1ccccc1	.	-9	.	.	0	-2
O=C(C1=C[C@H](c2csc3ccccc23)C[C@H](OCc2ccc(CO)cc2)O1)N1CCN(Cc2ccc3c(c2)OCO3)CC1	-3	4	.	3	19	-2
COc1ccc([C@H](C)NC[C@H](O)c2ccc(O)c(NC=O)c2)cc1	-9	79*	.	3	59*	4
NC(=O)c1c(NC(=O)CSc2nnc(-c3ccco3)n2-c2ccccc2)sc2c1CCC2	-2	16	2	23*	32	0
COc1ccc(OCC(O)Cn2c(=N)n(Cc3ccccc3)c3ccccc32)cc1 (centres undefined)	33*	30	32*	4	5	-2
